# Test results as given in ChEMBL document CHEMBL1135670, “Discovery of 8-hydroxyadenines as a novel type of interferon inducer” (2002).
# How the values were obtained:
# Mus musculus [1] = assay: Minimum effective dose required for more than 100 IU/mL induction of IFN using mice after peroral administration.; format: functional; details: po, read-out: MED
# Procedure, shortened: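 Compound dosed orally to mice; IFN measured in plasma in IU/mL. Value is the minimum effective dose in mg/kg, the lowest dose giving more than 100 IU/mL IFN.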
# Mus musculus [2] = species: Mus musculus; assay: Minimum effective concentration required for more than 1 IU/mL induction of IFN using mice spleen cells; format: functional; details: read-out: MEC
# Procedure, shortened: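 Mouse spleen cells incubated with compound; IFN released into medium measured in IU/mL. Value is the minimum effective concentration, the lowest concentration giving more than 1 IU/mL IFN.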
SMILES,minimal effective dose (Mus musculus [1]),minimal effective concentration (Mus musculus [2])
CCCCCOc1nc(N)c2nc(O)n(Cc3ccccc3)c2n1,0.3 mg/kg,0.01 µM
Nc1nc(N)c2nc(O)n(Cc3ccccc3)c2n1,,10 µM
Nc1nc(-c2ccccc2)nc2c1nc(O)n2Cc1ccccc1,> 30 mg/kg,10 µM
Nc1ncnc2[nH]c(O)nc12,,> 10 µM
Cc1nc(N)c2nc(O)n(Cc3ccccc3)c2n1,3 mg/kg,1 µM
CCNc1nc(N)c2nc(O)n(Cc3ccccc3)c2n1,,1 µM
CCCOc1nc(N)c2nc(O)n(Cc3ccccc3)c2n1,0.3 mg/kg,0.01 µM
CCOc1nc(N)c2nc(O)n(Cc3ccccc3)c2n1,0.3 mg/kg,0.1 µM
COc1cccc(Cn2c(O)nc3c(N)ncnc32)c1,,10 µM
COc1ccc(Cn2c(O)nc3c(N)ncnc32)cc1,,10 µM
COc1nc2c(N)ncnc2n1Cc1ccccc1,,> 10 µM
Nc1ncnc2c1nc(O)n2Cc1ccc(F)cc1,30 mg/kg,10 µM
Nc1nc(SCc2ccccc2)nc2c1nc(O)n2Cc1ccccc1,> 1 mg/kg,0.1 µM
CCCCOc1nc(N)c2[nH]c(=O)n(Cc3ccccc3)c2n1,0.1 mg/kg,0.001 µM
CCCCc1nc(N)c2nc(O)n(Cc3ccccc3)c2n1,0.3 mg/kg,0.03 µM
Nc1ncnc2c1nc(Br)n2Cc1ccccc1,,> 10 µM
CCCc1nc(N)c2nc(O)n(Cc3ccccc3)c2n1,3 mg/kg,1 µM
CCCCNc1nc(N)c2nc(O)n(Cc3ccccc3)c2n1,0.1 mg/kg,0.1 µM
CCc1nc(N)c2nc(O)n(Cc3ccccc3)c2n1,3 mg/kg,1 µM
Cc1nc2c(N)ncnc2n1Cc1ccccc1,,> 10 µM
Nc1ncnc2c1nc(O)n2-c1ccccc1,,> 10 µM
CCCCSc1nc(N)c2nc(O)n(Cc3ccccc3)c2n1,0.3 mg/kg,0.01 µM
CCCCCSc1nc(N)c2nc(O)n(Cc3ccccc3)c2n1,1 mg/kg,10 µM
Nc1ncnc2c1nc(Cl)n2Cc1ccccc1,,> 10 µM

SMILES,minimal effective dose (Mus musculus [1]),minimal effective concentration (Mus musculus [2])
CSc1nc(N)c2nc(O)n(Cc3ccccc3)c2n1,0.1 mg/kg,0.1 µM
Nc1nc(S)nc2c1nc(O)n2Cc1ccccc1,,10 µM
CCCSc1nc(N)c2nc(O)n(Cc3ccccc3)c2n1,0.1 mg/kg,0.01 µM
NNc1nc2c(N)ncnc2n1Cc1ccccc1,,> 10 µM
CCSc1nc(N)c2nc(O)n(Cc3ccccc3)c2n1,0.1 mg/kg,0.1 µM
Nc1ncnc2c1nc(I)n2Cc1ccccc1,,> 10 µM
Nc1ncnc2c1nc(O)n2Cc1cccc2ccccc12,,10 µM
COc1ccccc1Cn1c(O)nc2c(N)ncnc21,,10 µM
COc1nc(N)c2nc(O)n(Cc3ccccc3)c2n1,> 1 mg/kg,0.1 µM
Nc1nc(O)nc2c1nc(O)n2Cc1ccccc1,1 mg/kg,0.1 µM
CCCCCNc1nc(N)c2nc(O)n(Cc3ccccc3)c2n1,0.3 mg/kg,0.1 µM
Cc1ccc(Cn2c(O)nc3c(N)ncnc32)cc1,,10 µM
CSc1nc2c(N)ncnc2n1Cc1ccccc1,,> 10 µM
Nc1ncnc2c1nc(S)n2Cc1ccccc1,> 30 mg/kg,10 µM
Nc1ncnc2c1nc(O)n2C1CCCC1,,> 10 µM
CCCNc1nc(N)c2nc(O)n(Cc3ccccc3)c2n1,1 mg/kg,0.1 µM
Nc1ncnc2c1nc(O)n2Cc1ccc(Cl)cc1,30 mg/kg,10 µM
CCCCn1c(O)nc2c(N)ncnc21,,> 10 µM
CNc1nc(N)c2nc(O)n(Cc3ccccc3)c2n1,,1 µM
Nc1ncnc2c1nc(O)n2Cc1ccccc1,30 mg/kg,10 µM
CCCC[S+]([O-])c1nc(N)c2nc(O)n(Cc3ccccc3)c2n1 (centres undefined),1 mg/kg,0.01 µM
Nc1ncnc2c1nc(O)n2CCc1ccccc1,,> 10 µM
Nc1ncnc2c1ncn2Cc1ccccc1 [9-BENZYL-9H-ADENINE],,> 10 µM
CC(C)Cn1cnc2c(N)nc3ccccc3c21 [IMIQUIMOD],3 mg/kg,1 µM
